Target: Sodium-dependent dopamine transporter (Rattus norvegicus, UniProt P23977)
Test: Binding affinity for dopamine transporters in rat brain tissue.
Procedure, shortened: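 Crude membrane fraction from rat corpus striatum homogenate. Nonspecific binding defined with 30 μM methylphenidate. Each agent tested at six concentrations in duplicate. Concentration-inhibition curves computer-fit for IC50 ± SEM, converted to Ki = IC50/(1 + [L/Kd]).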

Sodium-dependent dopamine transporter, sequence (P23977 whole entry): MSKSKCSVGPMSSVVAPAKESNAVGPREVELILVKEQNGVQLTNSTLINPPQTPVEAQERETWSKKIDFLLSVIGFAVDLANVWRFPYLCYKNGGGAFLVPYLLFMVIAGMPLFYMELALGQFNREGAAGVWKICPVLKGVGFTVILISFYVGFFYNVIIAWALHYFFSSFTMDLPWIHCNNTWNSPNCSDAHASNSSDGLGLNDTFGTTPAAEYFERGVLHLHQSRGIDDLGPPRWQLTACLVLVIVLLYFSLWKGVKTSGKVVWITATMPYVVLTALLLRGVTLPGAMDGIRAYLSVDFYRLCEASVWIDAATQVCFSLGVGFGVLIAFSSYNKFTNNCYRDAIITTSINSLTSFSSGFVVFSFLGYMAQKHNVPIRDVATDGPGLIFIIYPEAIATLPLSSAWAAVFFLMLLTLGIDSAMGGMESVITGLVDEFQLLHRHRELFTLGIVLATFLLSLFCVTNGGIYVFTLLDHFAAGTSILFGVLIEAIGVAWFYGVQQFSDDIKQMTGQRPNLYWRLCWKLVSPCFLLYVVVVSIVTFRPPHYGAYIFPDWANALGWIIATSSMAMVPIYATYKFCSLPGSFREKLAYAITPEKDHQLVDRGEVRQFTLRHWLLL

## CC(C)OC(=O)[C@H]1C(c2cc[c]([Sn]([CH3])([CH3])[CH3])cc2)C[C@H]2CCC1N2CCF (stereo partly drawn) [(2S,5R)-8-(2-Fluoro-ethyl)-3-(4-trimethylstannanyl-phenyl)-8-aza-bicyclo[3.2.1]octane-2-carboxylic acid isopropyl ester]
  Ki: 1.15 µM

## COC(=O)[C@H]1C(c2cc[c]([Sn]([CH3])([CH3])[CH3])cc2)C[C@H]2CCC1N2CCF (stereo partly drawn) [(2S,5R)-8-(2-Fluoro-ethyl)-3-(4-trimethylstannanyl-phenyl)-8-aza-bicyclo[3.2.1]octane-2-carboxylic acid methyl ester]
  Ki: > 10 µM

## CC(C)OC(=O)[C@H]1C(c2cc[c]([Sn]([CH3])([CH3])[CH3])cc2)C[C@H]2CCC1N2CCCF (stereo partly drawn) [(2S,5R)-8-(3-Fluoro-propyl)-3-(4-trimethylstannanyl-phenyl)-8-aza-bicyclo[3.2.1]octane-2-carboxylic acid isopropyl ester]
  Ki: > 10 µM

## COC(=O)[C@H]1C(c2cc[c]([Sn]([CH3])([CH3])[CH3])cc2)C[C@H]2CCC1N2CCCF (stereo partly drawn) [(2S,5R)-8-(3-Fluoro-propyl)-3-(4-trimethylstannanyl-phenyl)-8-aza-bicyclo[3.2.1]octane-2-carboxylic acid methyl ester]
  Ki: > 10 µM
